The results in this text go back to ChEMBL document CHEMBL3580545, “Steroidal Alkaloids from Veratrum nigrum Enhance Glucose Uptake in Skeletal Muscle Cells” (J Nat Prod, 2015).

Test [1] has as its target T1, Tyrosine-protein phosphatase non-receptor type 1 (Homo sapiens, UniProt P18031).
T1 sequence (P18031 whole entry): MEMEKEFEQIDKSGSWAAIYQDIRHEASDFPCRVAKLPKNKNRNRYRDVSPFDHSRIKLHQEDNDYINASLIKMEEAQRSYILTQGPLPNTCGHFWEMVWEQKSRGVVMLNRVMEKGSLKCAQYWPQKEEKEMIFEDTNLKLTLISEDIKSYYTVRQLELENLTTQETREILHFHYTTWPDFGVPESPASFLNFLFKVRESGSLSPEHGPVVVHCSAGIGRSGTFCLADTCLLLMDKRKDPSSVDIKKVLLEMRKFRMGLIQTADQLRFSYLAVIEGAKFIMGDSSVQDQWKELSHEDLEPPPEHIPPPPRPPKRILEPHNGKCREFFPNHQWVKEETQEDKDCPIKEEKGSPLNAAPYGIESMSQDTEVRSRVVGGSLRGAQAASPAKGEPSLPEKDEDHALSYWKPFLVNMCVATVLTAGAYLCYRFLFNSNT
As to the kind of experiment: Inhibition of PTP1B (unknown origin) using p-nitrophenyl phosphate as substrate after 30 mins. A digest of the protocol:
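PTP1B (source not stated) 0.05−0.1 μg with 2 mM p-nitrophenyl phosphate in 50 mM citrate pH 6.0, 0.1 M NaCl, 1 mM EDTA, 1 mM dithiothreitol, ± test compound; 37 °C for 30 min, quenched with 10 M NaOH; p-nitrophenol read at 405 nm; IC50 determined.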

Test [2] relates to C2C12. As to the kind of experiment: Induction of 2-deoxy-[3H]-glucose uptake in mouse C2C12 cells at 30 uM after 2 hrs by liquid scintillation counting analysis. The format is functional, cell-based. The procedure, abridged:
(§1)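 C2C12 myoblasts grown in DMEM/10% FBS, differentiated at confluence in 1% FBS DMEM to day 4. Myotubes serum-starved 3 h (0.2% BSA), 1 h in KRPH buffer pH 7.4, then compound (0.1% DMSO) for 2 h. Uptake of 0.5 μCi/mL 2-deoxy-[3H]-glucose plus 100 μM 2-deoxy-D-glucose for 10 min. Ice-cold PBS wash, SDS/NaOH lysis, scintillation counting normalized to protein. Three independent experiments in triplicate, mean ± SEM.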

The test system of test [3] is C2C12. The experiment in a line: Potentiation of insulin-induced 2-deoxy-[3H]-glucose uptake in mouse C2C12 cells at 30 uM preincubated with cells followed by insulin induction for 30 mins by liquid scintillation counting analysis relative to control. The format is functional. A digest of the protocol: (§2)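 Differentiated C2C12 myotubes, serum-starved 3 h then 1 h in KRPH buffer pH 7.4, given compound (0.1% DMSO), then 100 nM insulin for 30 min. 2-Deoxy-[3H]-glucose (0.5 μCi/mL) with 100 μM 2-deoxy-D-glucose taken up for 10 min. Cells washed in cold PBS, lysed in 0.1% SDS/0.5 M NaOH, scintillation counted and normalized to total protein. Mean ± SEM, three experiments in triplicate.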

Test [4] relates to C2C12. The experiment in a line: Induction of 2-deoxy-[3H]-glucose uptake in mouse C2C12 cells at 10 uM after 2 hrs by liquid scintillation counting analysis relative to control. The format is functional. A digest of the protocol: as §1
The test system of test [5] is C2C12. As to the kind of experiment: Potentiation of insulin-induced 2-deoxy-[3H]-glucose uptake in mouse C2C12 cells at 10 uM preincubated with cells followed by insulin induction for 30 mins by liquid scintillation counting analysis relative to control. The format is functional. The procedure, abridged: as §2
In test [6] the test system is C2C12. The experiment in a line: Induction of 2-deoxy-[3H]-glucose uptake in mouse C2C12 cells at 5 uM after 2 hrs by liquid scintillation counting analysis. The format is functional, cell-based. The procedure, abridged:
as §1

For test [7], the system named is C2C12. As to the kind of experiment: Potentiation of insulin-induced 2-deoxy-[3H]-glucose uptake in mouse C2C12 cells at 5 uM preincubated with cells followed by insulin induction for 30 mins by liquid scintillation counting analysis. The format is functional, cell-based. The procedure, abridged:
as §2

The source made the active and inactive calls. The rule behind the calls is not given here.

For `C[C@@H]1CN[C@H]2[C@@H](C)[C@@]3(CC[C@@H]4C(=C[C@H]5[C@H]4CC=C4C[C@@H](O)CC[C@@]45C)[C@@]3(C)O)O[C@@H]2C1`, the IC50 – broadly, the concentration that gives 50% inhibition – in test [1] was greater than 30 µM.

Turning to `CN(CCOc1ccc(CC2SC(=O)NC2=O)cc1)c1ccccn1` (stereo not drawn) [ROSIGLITAZONE], the result in the test with C2C12 [2] was Active. Also, in the test on C2C12 [3], the Activity turned out to be 47.3%.

For `CC1=C2C(=O)[C@H]3[C@@H](CC[C@@H]4C[C@@H](O)C[C@@H](O)[C@@]43C)[C@@H]2CC[C@]12O[C@@H]1C[C@H](C)CN[C@H]1[C@H]2C`, the 50% inhibitory concentration (IC50) in test [1] is greater than 30 µM.

In test [1], `C[C@H]1CC[C@@H]2N(C1)C[C@H]1[C@@H]3C[C@H]4[C@@H](CC=C5C[C@@H](OC=O)CC[C@@]54C)[C@@H]3C[C@H](O)[C@@H]1[C@]2(C)O` displayed an IC50 greater than 30 µM.

As for `CC(=O)O[C@H]1CC[C@@]2(C)C(=CC[C@H]3c4ccc([C@H](C)[C@@H]5NC[C@@H](C)C[C@H]5O)c(C)c4C[C@@H]32)C1`, inhibition in test [1] was half-maximal at 4.7 µM (IC50). Moreover, the Activity in the test on C2C12 [4] is on record as 24.8%; with C2C12 [5], 56%.

On to `CC1=C2C(=O)[C@H]3[C@@H](CC=C4C[C@@H](OC=O)CC[C@@]43C)[C@@H]2CC[C@]12O[C@@H]1C[C@H](C)CN[C@H]1[C@H]2C`, for which the outcome with C2C12 [6] and in the test with C2C12 [7] was Active. In addition, inhibition in test [1] was half-maximal at 11.3 µM (IC50). Besides, the Activity is recorded as 15% in the test on C2C12 [4] and 49.9% in the test with C2C12 [5].
